Test results from the EternaBench riboswitch data.

Test system: MS2 coat protein
Assay: apparent Kd, MS2 coat protein; higher = weaker binding; RNA-MaP array; FMN 200 µM where present
How it was run: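 Stalled E. coli RNA polymerase transcribed each design on Illumina sequencing-chip clusters. The clusters were titrated with SNAP-549-labelled MS2 coat protein, starting at 0.7 or 1.5 nM and doubling up to 3 µM, first without ligand and then with constant ligand, in 100 mM Tris-HCl pH 7.5, 80 mM KCl, 4 mM MgCl2, BSA, DTT, yeast tRNA and Tween-20. Green signal was normalised to red-channel RNA signal and to the control-cluster median Fmax. The apparent Kd is the median of filtered binding-curve fits made for each cluster.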

[1] = designed as: ON switch for flavin mononucleotide, no ligand
[2] = ligand present: flavin mononucleotide, designed as: ON switch for flavin mononucleotide
[3] = designed as: OFF switch for flavin mononucleotide, no ligand
[4] = ligand present: flavin mononucleotide, designed as: OFF switch for flavin mononucleotide

| Sequence | apparent Kd [1] [nM] | apparent Kd [2] [nM] | apparent Kd [3] [nM] | apparent Kd [4] [nM] |
| --- | --- | --- | --- | --- |
| UUGGACGUCGUAGGAUAUGUAGGAUAUUCCUACAUGAGGAUCACCCAUGUUGACAUGGAUGAAGGACAGAAGGACGAUGUCCAU | 276 | 357 | – | – |
| GGGUGGCGUAGAGGAUAUGUGGUACAUGAGGAUCACCCAUGUGCAUAUGAUGUUCAUGUUUAUGUAUAGAAGGCUACGUCGCUA | 26.1 | 36.4 | – | – |
| UAUAUAUAGUAAGGAUAUGUAAUUAUUUUAUACACAGAAGGUACUGACAUGAGGAUCACCCAUGUUUUAGUGUGGGCAUGUAGA | – | – | 55.3 | 86.5 |
| UGUCGGAGCGGAGGAUAUUACAUGAGGAUCACCCAUGUAUGAACCAAUAGCUGGAAACAGCAAUGUAAGAAGGCUGCUCCGACA | – | – | 9.67 | 131 |
| CUCAGCUCGUCAGGAUAUACGUCACUGCUUCGGCAGUGUGGUAAGAUCACAUGAGGAUCACCCAUGUAGAAGGGACGAGCUGAA | – | – | 12.8 | 266 |
| UUGGUGUACGUAGGAUAUGUAGGAUAUUCCUACAUGAGGAUCACCCAUGUAUGCAUGGAAGAAGGACAGAAGGACGUGCACCAU | 203 | 14 | – | – |
| CGUGUACGAGGAUAUAGAUUAGGCGACAUGAGGAUCACCCAUGUGAUCAAUCUAUUUGGUUUAGAAGGUGUACAUG | – | – | 16.7 | 17.6 |
| CUGCGGUCAGGAUAUGCAUGGCGGGACUUGCGUCGUGGCGUGGAGAAGGGACAUGAGGAUCACCCAUGUGGAGA | – | – | 67.9 | 42.3 |
| UUUAUAAAUUAGAAGGCGUGAUAAAAUACAAUAGACAUGAGGAUCACCCAUGUGUACCCAUGUUAUGAGGAUAUAGUCAUAUAU | 279 | 233 | – | – |
| AAUAUGAGCUGGAAUAUAAACCUGACAUGAGGAUCACCCAUGUAGGAUAUCAGCACGAUAAGUGCUGAGAAGGACAACCAGCUC | – | – | 14 | 14.5 |
| GGCGAACAGGCUAACAUGAGGAUCACCCAUGUGGACUCAUGGUAGGAUAUCGGGAAGGAGGAAACCGAGAAGGGCCGGUGAGCA | 202 | 43.6 | – | – |
| AUUAAUCAGCAGGAUAUAAGUAUCUGAAGGUGGUUAGAAGGGCUGACAUGAGGAUCACCCAUGUGCUCUUCGUG | – | – | 11.7 | 18.8 |
| GUCUCGUGAGGAUAUGACGCUACUUUUUUGUUUUAGUAGAGUCAGAAGGCACAUGAGGAUCACCCAUGUGAUUC | – | – | 78.6 | 48.7 |
| GCUGGACGAGGAUAUGCAAUCGUGCUUCGGCACGUAAGAUCACAUGAGGAUCACCCAUGUAGAAGGUGUCCAGC | – | – | 17.9 | 30.2 |
| GGUCUACAUGAGGAUCACCCAUGUCAGGAUAUCGUGUGUUUUUUUUCGGCCGCGCGUGCGAGAAGGGACGUCUU | – | – | 17.6 | 18.1 |
| ACAAGAUCAGGAUAUACAUGAGGAUCACCCAUGUUUAUCCAAAAGGGACUUUCUUUAUGUAGAAGGGAUCUUGU | – | – | 16.8 | 32.3 |
| GGUGCAUAUGAGAAGGCGAUCAUGAAACAUGAUCGAGGAUAUCAUGUAAACAUGAGGAUCACCCAUGUAUGGGUAAAGUGCAUC | 444 | 27.1 | – | – |
| UCAUUAUAAAUCCAUCAUAACUACAUGAGGAUCACCCAUGUGCAGGAUAUCGAUUAUUUUACUAACGAGAAGGGCAUUUACAGA | – | – | 51.1 | 181 |
| AUGAGAGCAGGAUAUGCAGGUGUGCCGGAAGAAAGAAGAAGACAUGAGGAUCACCCAUGUAGAAGGGCUAGCCC | – | – | 19.1 | 15.6 |
| UUUAAGUCAGGAUAUCGUUAAUUUAAUUAAUUAUUUUAAUUCGAGAAGGGACAUGAGGAUCACCCAUGUAAUUU | – | – | 36.8 | 60.2 |
| GGAUAGGACAGAGGAUAUACGGAUAGGAUCUACUAUCCUCCUUAAAUAACAUGAGGAUCACCCAUGUAGAAGGCUGUCCUAUCG | – | – | 16.9 | 40.5 |
| GAGCGAAAGCUCAAUGUCGAUAGCAGAAGGACAUGAAAACAUGAAAUAACAUGAGGAUCACCCAUGUAGGAUAUGCUAUCGACU | – | – | 17.9 | 279 |
| CAGGUAGACUGAGGAUAUACAAAGACCUAGUUUAUCUAGGUCAACAUCACAUGAGGAUCACCCAUGUAGAAGGCAGUCUGCCUG | – | – | 15.4 | 24.7 |
| UCUAUGUAGAUUCAUCAAUACAGUAAGGAUAUGAGAUACAUGAGGAUCACCCAUGUGCAUGUGGAUUAGAAGGUACAAUUAACU | – | – | 293 | 188 |
| AUACAUGAGGAUCACCCAUGUAAUUAAUUAAUUAAUAAGAUCUAGGAUAUCAGCUCGAAUAGAGCUGAGAAGGAGAUCACAUGU | 23 | 14.4 | – | – |
| AGUUUGCGGCAGGAUAUCCAUCCGCGGUGUGGUGGAGAAGGGCUGACAUGAGGAUCACCCAUGUGCGUCCUGUA | – | – | 23.2 | 32.5 |
| UAAACAUGAGGAUCACCCAUGUAAAGAUCGGUAGUAGAGAGUGAGGAUAUACUAAAUUUUAUGGAGUAGAAGGCACUGGGUUCU | 40.1 | 32.3 | – | – |
| GCGUUUUAUGCAGGAUAUUGUAAUUUAUUACUACAAGAAGGGCAAUACAUGAGGAUCACCCAUGUCAGCAUGGUAUUAAAGUUC | – | – | 37.6 | 42.8 |

| Sequence | apparent Kd [1] [nM] | apparent Kd [2] [nM] | apparent Kd [3] [nM] | apparent Kd [4] [nM] |
| --- | --- | --- | --- | --- |
| GCCUUACCGGUCAGGAUAUACACCCGUCACUCCUUGUAGAAGGGACAUGAGGAUCACCCAUGUACAUUACAUUG | – | – | 31.1 | 29.2 |
| AAAACACAUGAGGAUCACCCAUGUGAGGAUAUCGUGCAGUAGACGAAAGUCUACUGCACGAGAAGGCACAAGGA | – | – | 49 | 81.3 |
| AUCGGUCCGUAGAAGGGUGACAUGAGGAUCACCCAUGUGCCGUGUGCGUUUAUGCCUCCACGGCCACAGGAUAUACGGAGUUGA | 28.2 | 19.1 | – | – |
| CAGAAGUCAGGAUAUCCUGCUCGUCACUUGCGUGAUGAGUAGGAGAAGGGACAUGAGGAUCACCCAUGUAAAGC | – | – | 53.8 | 65.2 |
| GCCUUAUCUGUCAGGAUAUACAUUUUUUUUUUUUUGUAGAAGGGACAUGAGGAUCACCCAUGUACAUUACAUUG | – | – | 42.4 | 42.9 |
| GUUAUUUAUGUAGGAUAUGCGAGGCGAGCCUAAGCAGAAGGACAUGAGGAUCACCCAUGUAUUGCGGUCUGCGUUCAGAUCGCU | – | – | 32.4 | 150 |
| ACGGCAAUCAGAGGAUAUGGUUACAUGAGGAUCACCCAUGUCAAGGGUCUAAUUAGGUAUAACUACCAGAAGGCUGAAGGCCUA | – | – | 56.1 | 94.8 |
| GCCAUCACAUGAGGAUAUGCUCCCGUUUCGGGAGCAGAAGGCGUGUCAUUAGACAUGAGGAUCACCCAUGUAGUUAAGAUGGCA | 667 | 22.8 | – | – |
| AGCUAGUCAGGAUAUACGAGAACGAACGAAGCAGUGAAGGGACAUGAGGAUCACCCAUGUAGAAGGGACUAGCA | – | – | 36 | 82.6 |
| CAUACACAUGAGGAUCACCCAUGUGAGGAUAUGAAUACGUUGUCCGUAGGCGACGUGAUCAGAAGGCGCUUGGU | – | – | 45.4 | 61.8 |
| UGGCUACAUGAGGAUCACCCAUGUCAGGAUAUGCCGUUGGAUUGCCUUCGUCGUUCGGGUAGAAGGGACUGCGG | – | – | 22.1 | 21.5 |
| CUGGAUGUCGAGGAUAUGCACCGGCUCGCUGACGCAGAAGGCGACACAUGAGGAUCACCCAUGUCGGUUCGCGA | – | – | 18.6 | 42 |
| GGAUCGAGUGUGAGGAUAUACCUAUGGAAACAUAGGUAGAAGGCACAUGAGGAUCACCCAUGUCCUAACGGUCC | – | – | 350 | 514 |
| AAAACUCACGUAGGAUAUCAUUCCUUAAGGUAGUGAGAAGGACGUGACUACAUGUCCUAAAACAUGAGGAUCACCCAUGUAGGC | – | – | 33.5 | 26.5 |
| GGAUAGGACAGAGGAUAUACGGCUAGGAGAUACUAGCUACUAUUCCUCACAUGAGGAUCACCCAUGUAGAAGGCUGUCCUAUCG | – | – | 17.6 | 140 |
| UGAUAGGACAGAGGAUAUACAGAUAGGAUCUACUAUCAAACAAUCCUGACAUGAGGAUCACCCAUGUAGAAGGCUGUCCUAUCU | – | – | 22.5 | 86.5 |
| UCGAAACAGACAGGAUAUGCAGGGAGGUGCCGGUACAUGAGGAUCACCCAUGUAGAAGGGUCUCGAGUUGAACUUCAGUCAAAG | – | – | 9.61 | 19.5 |
| AGCGUCGGCACAGGAUAUGAGAUGCCGGCAGACAUGAGGAUCACCCAUGUAAGCGAACCAGGCAGUCAGAAGGGUGAUCGACAA | 56.3 | 21.7 | – | – |
| UGGUACUAGGGAGGAUAUGGGAAGAUACAUGAGGAUCACCCAUGUUUAAGAAUGCCGAGAGGCAACUAGAAGGCCAUAGUACCU | 405 | 22 | – | – |
| AAAUUGGUAGAGGAUAUCGGAUAGGAUUUACUGCGAGAAGGCUGCACAUGAGGAUCACCCAUGUUCUGUUGCGA | – | – | 25.1 | 26 |
| ACAUGAGGAUCACCCAUGUUAUCCGGGACUUCAAUUGUUUCUAGAAGGCUGUUUGCUUGUUAGUCAGAGGAUAUAGAAUCAAAU | – | – | 10.2 | 10.1 |
| GGAUGACAAAGUCAUCCAAUACGAACAUGAGGAUCACCCAUGUAGGAUAUCGUACUCAAAGAGUACGAGAAGGACAUGUGCCUU | – | – | 37.6 | 236 |
| GGUACUCAAAGAGUACCAAUACGAACAUGAGGAUCACCCAUGUAGGAUAUUCUACUCAAAGAGUAGCAGAAGGACAUGUGCCUA | – | – | 10.8 | 13.1 |
| UUCCGGCGUGUAGGAUAUGGAUCCGAUUAGGAUCCAGAAGGACAUGAGGAUCACCCAUGUACAUGUAAACAGUCAUCACCGGAU | – | – | 8.09 | 40.2 |
| AAGGGUAGGCAGGAUAUCCAGGUCGACACCGCGGGAGAAGGGCUUACAUGAGGAUCACCCAUGUAGGGUGCGAU | – | – | 177 | 129 |
| ACAUUUAUAUCAGGAUAUACAAUACAAUGAUUAGUAGAAGGGAUUAAUACAUGAGGAUCACCCAUGUCAUGUGUCAUAAUAACC | – | – | 25.8 | 19.6 |
| UUGGACGUCGUAGAAUAUGUAGGAUAUUCCUACAUGAGGAUCACCCAUGUUGACAUGGAAGAAGGACAGAAGGACGAUGUCCAU | 188 | 7.02 | – | – |
